Converted amounts (≈) assume the structure as drawn. Numbered stars: 1 amine (or outer) side, 2 acyl side, 3 side chain; on linkers, the order of the positions; unused ones are H or OH. Bridge positions count the residues as written; N and C are the ends. Square brackets hold non-standard residues; d marks the D form. Peptide text beside a SMILES is read from it. Gln(3R-OH) = NC(=O)C[C@@H](O)[C@H](N)C(=O)O; X1 = CCCCCCCCCCCCC[C@H](CC(=O)[*:1])O[*:2]; Pro(3S-OH) = O=C(O)[C@H]1NCC[C@@H]1O; d(aThr) = C[C@@H](O)[C@@H](N)C(=O)O; Hyp = O=C(O)[C@@H]1C[C@@H](O)CN1; Orn = NCCC[C@H](N)C(=O)O
Assays:
[1] = test system: Candida albicans; experiment: In vitro Antifungal activity against Candida albicans FP633 by agar dilution method using Sabouraud Dextrose agar.; format: functional
Method in brief: (§1)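 Agar dilution on Sabouraud Dextrose agar. MIC taken as the lowest concentration that inhibits visible growth.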

[2] = test system: Candida tropicalis; experiment: In vitro antifungal activity against Candida tropicalis 8001 by agar dilution method using Sabouraud Dextrose agar.; format: functional; method in brief: as §1
[3] = test system: Candida albicans; experiment: In vitro antifungal activity against Candida albicans FP579 by agar dilution method using Sabouraud Dextrose agar.; format: functional; method in brief: as §1
[4] = species: Mus musculus; experiment: Ability to hemolyze ICR mouse RBCs at 1 mg/mL using microtiter red blood cell hemolysis assay.
[5] = test system: Meyerozyma guilliermondii; experiment: In vitro antifungal activity against Candida guilliermondii FP587 by agar dilution method using Sabouraud Dextrose agar.; format: functional; method in brief: as §1
[6] = test system: Candida parapsilosis; experiment: In vitro antifungal activity against Candida parapsilosis 15001 by agar dilution method using Sabouraud Dextrose agar.; format: functional; details: Lodderomyces parapsilosis; method in brief: as §1
[7] = test system: Mus musculus; experiment: Compound was evaluated in vivo for antifungal activity and efficacy in disseminated murine candidiasis was determined; format: functional
[8] = test system: Candida albicans; experiment: Compound was evaluated in vivo for antifungal activity and efficacy in disseminated murine candidiasis caused by candida albicans FP633; format: functional
[9] = test system: Candida albicans; experiment: In vitro antifungal activity against Candida albicans FP633 by agar dilution method using Sabouraud Dextrose agar; format: functional; method in brief: as §1
[10] = Candida tropicalis, read-out: MIC

CCCCCCCCCCCCC[C@H](CC(=O)N[C@@H](C(=O)N[C@H](C)C(=O)N[C@@H](Cc1ccc(O)c([N+](=O)[O-])c1)C(=O)N[C@H](C(=O)N1C[C@H](O)C[C@H]1C(=O)N[C@@H](C(=O)N[C@H](C(=O)N1CC[C@H](O)[C@H]1C(=O)N[C@H](C(=O)NCC(=O)N[C@@H](C(N)=O)[C@@H](C)O)[C@H](O)CC(N)=O)[C@@H](C)O)[C@@H](C)O)C(C)C)[C@@H](C)O)OC(=O)[C@@H](C)CCCN
MIC [1]: 0.39 µg/mL (≈ 0.245 µM)
MIC [2]: 0.78 µg/mL (≈ 0.489 µM)
MIC [2, 10]: 0.78 µg/mL (≈ 0.489 µM)
MIC [3]: 0.78 µg/mL (≈ 0.489 µM)
Hemolytic activity [4]: 100%
MIC [5]: 0.78 µg/mL (≈ 0.489 µM)
MIC [6]: 0.78 µg/mL (≈ 0.489 µM)
ED50 [7]: 0.45 mg/kg

CCCCCCCCCCCCC[C@H](CC(=O)N[C@@H](C(=O)N[C@H](C)C(=O)N[C@@H](Cc1ccc(O)c(NC(=O)CCN)c1)C(=O)N[C@H](C(=O)N1C[C@H](O)C[C@H]1C(=O)N[C@@H](C(=O)N[C@H](C(=O)N1CC[C@H](O)[C@H]1C(=O)N[C@H](C(=O)NCC(=O)N[C@@H](C(N)=O)[C@@H](C)O)[C@H](O)CC(N)=O)[C@@H](C)O)[C@@H](C)O)C(C)C)[C@@H](C)O)OC(=O)[C@@H](C)CCCNC(C)=O.Cl
MIC [1]: 1.56 µg/mL
MIC [2]: 1.56 µg/mL
MIC [2, 10]: 1.56 µg/mL
MIC [3]: 1.56 µg/mL
Hemolytic activity [4]: 23%
MIC [5]: 1.56 µg/mL
MIC [6]: 1.56 µg/mL

CCCCCCCCCCCCC[C@H](CC(=O)N[C@@H](C(=O)N[C@H](C)C(=O)N[C@@H](Cc1ccc(O)c(N)c1)C(=O)N[C@H](C(=O)N1C[C@H](O)C[C@H]1C(=O)N[C@@H](C(=O)N[C@H](C(=O)N1CC[C@H](O)[C@H]1C(=O)N[C@H](C(=O)NCC(=O)N[C@@H](C(N)=O)[C@@H](C)O)[C@H](O)CC(N)=O)[C@@H](C)O)[C@@H](C)O)C(C)C)[C@@H](C)O)OC(=O)[C@@H](C)CCCN
MIC [1]: 0.78 µg/mL (≈ 0.498 µM)
MIC [2]: 1.56 µg/mL (≈ 0.997 µM)
MIC [2, 10]: 1.56 µg/mL (≈ 0.997 µM)
MIC [3]: 1.56 µg/mL (≈ 0.997 µM)
Hemolytic activity [4]: 100%
MIC [5]: 0.78 µg/mL (≈ 0.498 µM)
MIC [6]: 1.56 µg/mL (≈ 0.997 µM)

CCCCCCCCCCCCC[C@@H]1CC(=O)N[C@H]([C@@H](C)O)C(=O)N[C@H](C)C(=O)N[C@@H](Cc2ccc(O)cc2)C(=O)N[C@@H](C(C)C)C(=O)N2C[C@H](O)C[C@H]2C(=O)N[C@H]([C@@H](C)O)C(=O)N[C@@H]([C@@H](C)O)C(=O)N2CC[C@H](O)[C@H]2C(=O)N[C@@H]([C@H](O)CC(N)=O)C(=O)NCC(=O)N[C@H]([C@@H](C)O)C(=O)N[C@@H](CCCN)C(=O)O1 [FR-901469] ([d(aThr)][dA]YV[Hyp][d(aThr)]T[Pro(3S-OH)][Gln(3R-OH)]G[d(aThr)][Orn]; linker N-C via X1)
ED50 [8]: 0.88 mg/kg
MIC [2]: 0.39 µg/mL (≈ 0.254 µM)
MIC [2, 10]: 0.39 µg/mL (≈ 0.254 µM)
MIC [3]: 0.39 µg/mL (≈ 0.254 µM)
Hemolytic activity [4]: 100%
MIC [5]: 0.39 µg/mL (≈ 0.254 µM)
MIC [6]: 0.39 µg/mL (≈ 0.254 µM)
MIC [9]: 0.39 µg/mL (≈ 0.254 µM)

Reference: ChEMBL document CHEMBL1134139, “Synthesis and biological activity of novel macrocyclic antifungals. modification of the tyrosine moiety of the lipopeptidolactone FR901469” (2001)
